Test results taken from ChEMBL document CHEMBL3588757, “Structure-based design, synthesis and biological testing of piperazine-linked bis-epipodophyllotoxin etoposide analogs” (Bioorg Med Chem, 2015).

What was measured:
Assay type in all cases: functional
[1] = Cytotoxicity against human NCI-ADR-RES cells by SRB assay
How it was run: (§1)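 NCI-60 panel screen; 5-dose testing giving GI50 per cell line, plus a single 10 µM one-dose test. Method details not given beyond the NCI screen.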

RPMI-8226 = assay: Cytotoxicity against human RPMI8226 cells assessed as cell growth at 0.05 uM by SRB assay; conditions: read-out: Activity
HOP-92 [2] = assay: Cytotoxicity against human HOP92 cells assessed as cell growth at 0.5 uM by SRB assay; conditions: read-out: Activity
How it was run: (§2)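 Measured in the NCI-60 human tumour cell line panel using five-dose testing. Growth was recorded at each dose for each cell line, and a GI50 was derived for each line.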

IGROV-1 [3] = assay: Cytotoxicity against human IGROV1 cells assessed as cell growth at 0.005 uM by SRB assay; conditions: read-out: Activity; how it was run: as §2
NCI-H23 [4] = assay: Cytotoxicity against human NCI-H23 cells by SRB assay; how it was run: as §1
T47D = assay: Cytotoxicity against human T47D cells by SRB assay; how it was run: as §1
NCI-H23 [5] = assay: Cytotoxicity against human NCI-H23 cells assessed as cell growth at 50 uM by SRB assay; conditions: read-out: Activity
KM12 = assay: Cytotoxicity against human KM12 cells assessed as cell growth at 0.5 uM by SRB assay; conditions: read-out: Activity
SW-620 [6] = assay: Cytotoxicity against human SW620 cells assessed as cell growth at 50 uM by SRB assay; conditions: read-out: Activity
OVCAR-8 [7] = assay: Cytotoxicity against human OVCAR8 cells assessed as cell growth at 0.005 uM by SRB assay; conditions: read-out: Activity
NCI-H522 = assay: Cytotoxicity against human NCI-H522 cells assessed as cell growth at 0.5 uM by SRB assay; conditions: read-out: Activity
UACC-257 [8] = assay: Cytotoxicity against human UACC257 cells by SRB assay; how it was run: as §1
NCI-H226 = assay: Cytotoxicity against human NCI-H226 cells assessed as cell growth at 0.005 uM by SRB assay; conditions: read-out: Activity
NCI-H460 = assay: Cytotoxicity against human NCI-H460 cells assessed as cell growth at 0.005 uM by SRB assay; conditions: read-out: Activity
SK-OV-3 = assay: Cytotoxicity against human SKOV3 cells by SRB assay; how it was run: as §1
OVCAR-8 [9] = assay: Cytotoxicity against human OVCAR8 cells by SRB assay; how it was run: as §1
LOX IMVI = assay: Cytotoxicity against human LOXIMVI cells assessed as cell growth at 0.005 uM by SRB assay; conditions: read-out: Activity
MDA-MB-468 = assay: Cytotoxicity against human MDA-MB-468 cells by SRB assay; how it was run: as §1
HL-60(TB) = assay: Cytotoxicity against human HL-60(TB) cells assessed as cell growth at 50 uM by SRB assay; conditions: read-out: Activity; how it was run: as §2
SK-MEL-28 = assay: Cytotoxicity against human SK-MEL-28 cells assessed as cell growth at 0.05 uM by SRB assay; conditions: read-out: Activity
A549 = assay: Cytotoxicity against human A549/ATCC cells assessed as cell growth at 0.05 uM by SRB assay; conditions: read-out: Activity
M14 [10] = assay: Cytotoxicity against human M14 cells assessed as cell growth at 0.05 uM by SRB assay; conditions: read-out: Activity
TK-10 = assay: Cytotoxicity against human TK10 cells assessed as cell growth at 50 uM by SRB assay; conditions: read-out: Activity
[11] = Cytotoxicity against human NCI-ADR-RES cells assessed as cell growth at 0.5 uM by SRB assay; conditions: read-out: Activity
CAKI-1 = assay: Cytotoxicity against human Caki1 cells by SRB assay
COLO 205 = assay: Cytotoxicity against human COLO205 cells assessed as cell growth at 5 uM by SRB assay; conditions: read-out: Activity
BT-549 = assay: Cytotoxicity against human BT549 cells assessed as cell growth at 5 uM by SRB assay; conditions: read-out: Activity
HOP-92 [12] = assay: Cytotoxicity against human HOP92 cells assessed as cell growth at 0.05 uM by SRB assay; conditions: read-out: Activity; how it was run: as §2
SW-620 [13] = assay: Cytotoxicity against human SW620 cells assessed as cell growth at 5 uM by SRB assay; conditions: read-out: Activity
UACC-257 [14] = assay: Cytotoxicity against human UACC257 cells assessed as cell growth at 50 uM by SRB assay; conditions: read-out: Activity
A498 = assay: Cytotoxicity against human A498 cells assessed as cell growth at 0.5 uM by SRB assay; conditions: read-out: Activity
OVCAR-3 = assay: Cytotoxicity against human OVCAR3 cells assessed as cell growth at 5 uM by SRB assay; conditions: read-out: Activity
SF-295 [15] = assay: Cytotoxicity against human SF295 cells assessed as cell growth at 0.5 uM by SRB assay; conditions: read-out: Activity
M14 [16] = assay: Cytotoxicity against human M14 cells by SRB assay; how it was run: as §1
SF-295 [17] = assay: Cytotoxicity against human SF295 cells assessed as cell growth at 5 uM by SRB assay; conditions: read-out: Activity
IGROV-1 [18] = assay: Cytotoxicity against human IGROV1 cells by SRB assay; how it was run: as §1
[19] = Cytotoxicity against human Hs578T cells assessed as cell growth at 0.5 uM by SRB assay; conditions: Hs-578T, read-out: Activity; how it was run: as §2
OVCAR-4 = assay: Cytotoxicity against human OVCAR4 cells by SRB assay; how it was run: as §1
[20] = read-out: LC50 (the source's name)
[21] = read-out: pLC50 (the source's name) (converted)

COc1cc([C@@H]2c3cc4c(cc3[C@@H](NC(=O)CN3CCN(CCCCCCCCCCN5CCN(CC(=O)N[C@@H]6c7cc8c(cc7[C@@H](c7cc(OC)c(O)c(OC)c7)[C@H]7C(=O)OC[C@@H]76)OCO8)CC5)CC3)[C@H]3COC(=O)[C@H]23)OCO4)cc(OC)c1O
GI50 ([1]; read-out: GI50): 6480 nM | CC50 [1, 20]: > 50000 nM | TGI ([1]; read-out: TGI): > 50000 nM | GI50 ([1]; read-out: pGI50 (converted)): 6460 nM | CC50 [1, 21]: > 50100 nM | TGI ([1]; read-out: pTGI): > 50100 nM | growth at 0.05 µM (RPMI-8226): 13% | growth at 0.5 µM (HOP-92 [2]): 21% | growth at 0.005 µM (IGROV-1 [3]): 90% | GI50 (NCI-H23 [4]; read-out: GI50): 181 nM | CC50 (NCI-H23 [4]; [20]): 9300 nM | TGI (NCI-H23 [4]; read-out: TGI): 1320 nM | GI50 (NCI-H23 [4]; read-out: pGI50 (converted)): 182 nM | CC50 (NCI-H23 [4]; [21]): 9330 nM | TGI (NCI-H23 [4]; read-out: pTGI (converted)): 1320 nM | GI50 (T47D; read-out: GI50): 463 nM | CC50 (T47D; [20]): > 50000 nM | TGI (T47D; read-out: TGI): 9740 nM | GI50 (T47D; read-out: pGI50 (converted)): 468 nM | CC50 (T47D; [21]): > 50100 nM | TGI (T47D; read-out: pTGI (converted)): 9770 nM | growth at 50 µM (NCI-H23 [5]): -92% | growth at 0.5 µM (KM12): 74% | growth at 50 µM (SW-620 [6]): -89% | growth at 0.005 µM (OVCAR-8 [7]): 101% | growth at 0.5 µM (NCI-H522): 14% | GI50 (UACC-257 [8]; read-out: GI50): 679 nM | CC50 (UACC-257 [8]; [20]): 2630 nM | TGI (UACC-257 [8]; read-out: TGI): 1340 nM | GI50 (UACC-257 [8]; read-out: pGI50 (converted)): 676 nM | CC50 (UACC-257 [8]; [21]): 2630 nM | TGI (UACC-257 [8]; read-out: pTGI (converted)): 1350 nM | growth at 0.005 µM (NCI-H226): 92% | growth at 0.005 µM (NCI-H460): 91% | GI50 (SK-OV-3; read-out: GI50): 557 nM | CC50 (SK-OV-3; [20]): 16500 nM | TGI (SK-OV-3; read-out: TGI): 5430 nM | GI50 (SK-OV-3; read-out: pGI50 (converted)): 562 nM | CC50 (SK-OV-3; [21]): 16600 nM | TGI (SK-OV-3; read-out: pTGI (converted)): 5370 nM | GI50 (OVCAR-8 [9]; read-out: GI50): 514 nM | CC50 (OVCAR-8 [9]; [20]): > 50000 nM | TGI (OVCAR-8 [9]; read-out: TGI): 2200 nM | GI50 (OVCAR-8 [9]; read-out: pGI50 (converted)): 513 nM | CC50 (OVCAR-8 [9]; [21]): > 50100 nM | TGI (OVCAR-8 [9]; read-out: pTGI (converted)): 2190 nM | growth at 0.005 µM (LOX IMVI): 86% | GI50 (MDA-MB-468; read-out: GI50): 844 nM | CC50 (MDA-MB-468; [20]): 16900 nM | TGI (MDA-MB-468; read-out: TGI): 2620 nM | GI50 (MDA-MB-468; read-out: pGI50 (converted)): 851 nM | CC50 (MDA-MB-468; [21]): 17000 nM | TGI (MDA-MB-468; read-out: pTGI (converted)): 2630 nM | growth at 50 µM (HL-60(TB)): -46% | growth at 0.05 µM (SK-MEL-28): 100% | growth at 0.05 µM (A549): 29% | growth at 0.05 µM (M14 [10]): 94% | growth at 50 µM (TK-10): -98% | growth at 0.5 µM [11]: 101% | GI50 (CAKI-1; read-out: GI50): 1930 nM | CC50 (CAKI-1; [20]): 21000 nM | TGI (CAKI-1; read-out: TGI): 8370 nM | GI50 (CAKI-1; read-out: pGI50 (converted)): 1950 nM | CC50 (CAKI-1; [21]): 20900 nM | TGI (CAKI-1; read-out: pTGI (converted)): 8320 nM | growth at 5 µM (COLO 205): -13% | growth at 5 µM (BT-549): -66% | growth at 0.05 µM (HOP-92 [12]): 73% | growth at 5 µM (SW-620 [13]): -63% | growth at 50 µM (UACC-257 [14]): -58% | growth at 0.5 µM (A498): 51% | growth at 5 µM (OVCAR-3): 40% | growth at 0.5 µM (SF-295 [15]): 61% | GI50 (M14 [16]; read-out: GI50): 703 nM | CC50 (M14 [16]; [20]): > 50000 nM | TGI (M14 [16]; read-out: TGI): 2200 nM | GI50 (M14 [16]; read-out: pGI50 (converted)): 708 nM | CC50 (M14 [16]; [21]): > 50100 nM | TGI (M14 [16]; read-out: pTGI (converted)): 2190 nM | growth at 5 µM (SF-295 [17]): 17% | GI50 (IGROV-1 [18]; read-out: GI50): 360 nM | CC50 (IGROV-1 [18]; [20]): > 50000 nM | TGI (IGROV-1 [18]; read-out: TGI): 7590 nM | GI50 (IGROV-1 [18]; read-out: pGI50 (converted)): 363 nM | CC50 (IGROV-1 [18]; [21]): > 50100 nM | TGI (IGROV-1 [18]; read-out: pTGI (converted)): 7590 nM | growth at 0.5 µM [19]: 77% | GI50 (OVCAR-4; read-out: GI50): 911 nM | CC50 (OVCAR-4; [20]): 14100 nM | TGI (OVCAR-4; read-out: TGI): 2730 nM | GI50 (OVCAR-4; read-out: pGI50 (converted)): 912 nM | CC50 (OVCAR-4; [21]): 14100 nM | TGI (OVCAR-4; read-out: pTGI (converted)): 2750 nM
